Calls of active or inactive are those of the source. The rule behind the calls is not given here.

We go through one molecule from ChEMBL document CHEMBL5154683, “A 5-FU Precursor Designed to Evade Anabolic and Catabolic Drug Pathways and Activated by Pd Chemistry In Vitro and In Vivo” (J Med Chem, 2022).

A short description of data set [1]: Mean residence time in male Wistar Han rat at 1000 mg/kg, po administered as single dose measured upto 24 hrs. It is filed as ADME, organism-based. The settings on record: in vivo. The essentials:
(§1)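 Single oral dose 1000 mg/kg in male and female rats, dosing volume 10 mL/kg (n = 6); animals observed 14 days with clinical checks, functional/neurobehavioral tests and body weight, necropsy on d15; exposure parameters from the toxicokinetic arm of this study.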

Data set [2] can be described thus: Plasma protein binding in human assessed as compound recovery at 5 uM. It is filed as ADME, cell-free. Conditions: read-out: Drug recovery. In outline:
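Binding of compound at 5 μM measured in rat and human plasma, with compound recovery determined; n = 3.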

Data set [3] can be described thus: Prodrug conversion in PBS buffer assessed as 5-Fluorouracil formation by measuring retention time at 100 uM in presence of Pd-resin measured upto 1 hr by UPLC analysis. It is filed as ADME. In outline: (§2)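 Prodrug (100 μM in PBS, pH 7.4) shaken at 1200 rpm, 37 °C with 1 mg/mL Pd resins (30 μm). Sampled at 10, 20, 40 min, 1, 3, 6, 24 and 48 h; analyzed by reverse-phase UPLC (C18, 60 °C, UV 254 nm), products identified by retention time against authentic standards.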

Data set [4] can be described thus: Apparent permeability across apical to basolateral side in human Caco-2 cells assessed as drug recovery at 10 uM measured after 120 mins by LC-MS/MS analysis. It is filed as ADME, cell-based. The settings on record: read-out: Drug recovery. The essentials: (§3)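 Caco-2 cells (P40-60) seeded at 1 × 10⁵ cells/cm² on Transwells, used on day 20; rinsed and equilibrated 40 min in HBSS pH 7.4. Compound at 10 μM in HBSS, 1% v/v DMSO, added apically (A–B) or basolaterally (B–A); 120 min at 37 °C, 5% CO₂. Lucifer yellow monitored monolayer integrity; LC-MS/MS with eight-point calibration; recovery from C₀ and both compartments.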

A short description of data set [5]: Prodrug conversion in PBS buffer assessed as mono-depropargylated intermediate formation by measuring retention time at 100 uM in presence of Pd-resin measured upto 1 hr by UPLC analysis. It is filed as ADME. The essentials: as §2
A short description of data set [6]: Tmax in female Wistar Han rat at 1000 mg/kg, po administered as single dose measured upto 24 hrs. It is filed as ADME, organism-based. The settings on record: in vivo. The essentials:
as §1

The nature of data set [7]: Cmax in male Wistar Han rat at 1000 mg/kg, po administered as single dose measured upto 24 hrs. It is filed as ADME, organism-based. Details: time < 24 hrs, dose 1000 mg/kg, route po. The settings on record: in vivo. The essentials:
as §1

Data set [8] can be described thus: AUC (0 to infinity) in male Wistar Han rat at 10 mg/kg, po administered as single dose measured upto 24 hrs. It is filed as ADME, organism-based. More on the design: time < 24 hrs, dose 10 mg/kg, route po. Conditions: in vivo. In outline:
(§4)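 Male jugular-vein-cannulated Wistar Han rats, 263–319 g, single dose. IV: 1 mg/kg as 2 mL/kg of 0.5 mg/mL in 5% DMSO/95% HPCD (20% w/v), not fasted. PO: 10 mg/kg as 5 mL/kg of 2 mg/mL suspension in 5% DMSO/95% tween 80/HPCD vehicle, fasted overnight. Serial cannula blood sampling 0.083/0.25–24 h (n = 3/route); parent quantified by QToF against calibration curve.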

Data set [9] in a line: Volume of distribution at steady state in male Wistar Han rat at 1 mg/kg, iv administered as single dose measured upto 24 hrs. Type of data set: ADME, organism-based. The settings on record: in vivo, read-out: Vdss. In outline:
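Male jugular-vein-cannulated Wistar Han rats (n = 3, 263–319 g, not fasted) given 1 mg/kg IV as 2 mL/kg of 0.5 mg/mL solution in 5% DMSO/95% HPCD (20% w/v). Serial blood via cannula from 0.083 to 24 h, mixed with heparinized water and stored at –20 °C. Parent quantified by QToF against a calibration curve.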

The test system of another data set is HCT-116. Kind of data set: Antiproliferative activity against human HCT-116 cells assessed as increase in cytotoxicity at 1 uM incubated for 5 days in presence of Pd-resin by PrestoBlue dye based assay. Type of data set: functional, cell-based. The settings on record: time 5.0 day.
Data set [10] in a line: Efflux ratio of apparent permeability across basolateral to apical side over apical to basolateral side in human Caco2 cells at 10 uM measured after 120 mins by LC-MS/MS analysis. It is filed as ADME, cell-based. The settings on record: Caco-2. In outline: as §3
A general note: Caco-2 monolayers are a common model of the intestinal barrier.

Data set [11] can be described thus: Mean residence time in male Wistar Han rat at 1 mg/kg, iv administered as single dose measured upto 24 hrs. It is filed as ADME, organism-based. The settings on record: in vivo. The essentials:
as §4

The nature of data set [12]: Toxicity in female Wistar Han rat assessed as mortality at 1000 mg/kg, po administered as single dose measured over 14 days. It is filed as organism-based. The settings on record: in vivo, 336 h, time > 14 day. In outline: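 Single oral dose of 1000 mg/kg at 10 mL/kg to male and female rats (n = 6), then 14 d observation. Morbidity and mortality checked twice daily. Clinical signs recorded predose, twice on dosing day, then daily. FOB on d1, d7 or d14. Body weight on d1, 2, 5, 8, 11 and 14. Gross necropsy on d15.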

Data set [13] in a line: AUC (0 to t) in female Wistar Han rat at 1000 mg/kg, po administered as single dose measured upto 24 hrs. It is filed as ADME, organism-based. More on the design: dose 1000 mg/kg, time < 24 hrs, route po. Conditions: in vivo. In outline: as §1
A short description of data set [14]: Prodrug conversion in human liver S9 fraction assessed as DH5FU metabolite formation at 1.6 mM incubated for 1 hr in presence of NADPH by 19F-NMR based analysis. It is filed as ADME, subcellular. The settings on record: s9, 1 h, 1600 µM. In outline:
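Compound added as 150 mM stock in DMSO-d₆, preincubated 5 min at 37 °C with enzyme mixture, then NADPH added (1 mM) and incubated 1 h at 37 °C, 600 rpm; controls without NADPH and without enzymes. Stopped with EtOAc, dried under N₂, redissolved in DMSO-d₆, DH5FU detected by ¹⁹F NMR vs authentic sample.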

Data set [15] can be described thus: Metabolic stability in rat hepatocytes assessed as intrinsic clearance at 3 uM measured per 10^6 cells by LC-MS/MS analysis. Conditions: read-out: CLH. It is filed as ADME, cell-based, Hepatocyte. In outline: (§5)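 Suspended hepatocytes (0.5 × 10⁶ cells/mL) in Williams E medium with 2 mM L-glutamine and 25 mM HEPES at 37 °C, compound added with 0.25% v/v DMSO after preincubation; aliquots quenched into methanol with internal standard at time points, centrifuged, supernatant analyzed by LC-MS/MS; two control compounds included.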

Data set [16] in a line: Stability in Sprague-Dawley rat hepatocytes assessed as parent compound remaining at 10 uM measured after 60 mins by UPLC analysis. It is filed as ADME, cell-based, Hepatocyte. The settings on record: read-out: Stability. In outline: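 Cryopreserved male Sprague–Dawley rat or male human hepatocytes (0.5 × 10⁶ cells/mL) in Leibovitz buffer with 10 μM compound, 37 °C, shaken 700 rpm, 60 min. Samples at 0 and 60 min quenched 1:1 with ice-cold acetonitrile; supernatant analyzed by UPLC–QToF MS (positive ion). Hepatocyte-only and buffer-only negatives; verapamil and 7-hydroxycoumarin as viability controls.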

Data set [17] in a line: AUC (0 to t) in male Wistar Han rat at 1 mg/kg, iv administered as single dose measured upto 24 hrs. Type of data set: ADME, organism-based. The settings on record: in vivo. Details: dose 1 mg/kg, time < 24 hrs, route iv. In outline: as §4
A short description of data set [18]: Clearance in male Wistar Han rat at 1 mg/kg, iv administered as single dose measured upto 24 hrs. It is filed as ADME, organism-based. Conditions: in vivo. The essentials:
as §4

Data set [19] in a line: Apparent permeability across apical to basolateral side in human Caco-2 cells at 10 uM measured after 120 mins by LC-MS/MS analysis. It is filed as ADME, cell-based. The essentials:
as §3

The target in another data set is Albumin (Homo sapiens, UniProt P02768). Kind of data set: Binding affinity to human plasma albumin. It is filed as ADME, cell-free.
Data set [20] is described as follows: Metabolic stability in human hepatocytes assessed as intrinsic clearance at 1 uM measured per 10^6 cells by LC-MS/MS analysis. It is filed as ADME, cell-based, Hepatocyte. Conditions: read-out: CLH. In outline:
as §5

Data set [21] in a line: Tmax in male Wistar Han rat at 10 mg/kg, po administered as single dose measured upto 24 hrs. It is filed as ADME, organism-based. Conditions: in vivo. In outline: as §4

Sequence of Albumin (P02768 whole entry): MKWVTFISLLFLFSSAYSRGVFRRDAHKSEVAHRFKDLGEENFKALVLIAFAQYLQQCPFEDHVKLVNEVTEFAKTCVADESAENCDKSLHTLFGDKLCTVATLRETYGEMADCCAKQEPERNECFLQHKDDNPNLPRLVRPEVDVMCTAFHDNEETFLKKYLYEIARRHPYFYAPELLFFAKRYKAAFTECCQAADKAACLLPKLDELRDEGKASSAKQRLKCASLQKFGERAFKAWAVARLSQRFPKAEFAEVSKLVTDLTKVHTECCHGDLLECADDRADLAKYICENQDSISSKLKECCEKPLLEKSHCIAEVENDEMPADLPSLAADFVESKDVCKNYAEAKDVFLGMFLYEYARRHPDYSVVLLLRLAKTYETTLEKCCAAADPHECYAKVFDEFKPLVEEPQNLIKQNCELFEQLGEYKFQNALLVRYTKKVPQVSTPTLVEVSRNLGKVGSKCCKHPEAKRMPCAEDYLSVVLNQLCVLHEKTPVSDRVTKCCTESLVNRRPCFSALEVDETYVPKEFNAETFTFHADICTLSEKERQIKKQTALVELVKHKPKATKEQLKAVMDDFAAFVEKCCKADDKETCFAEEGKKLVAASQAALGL

In general, MRT refers to the average time that molecules of a dose stay in the body. For orientation: Tmax means the time at which the peak concentration occurs. As a reminder, the Cmax is the maximum level reached in the sampled fluid or tissue. Usually AUC(0-inf) stands for the area under the concentration-time curve extrapolated to infinity. Lower therefore signals low exposure. One may read the efflux ratio as a quotient of directional permeabilities that is used to spot active efflux. The AUC(0-t) is the area under the concentration-time curve up to a stated or last time point. Low readings indicate low exposure, high ones high exposure. Usually clearance stands for the rate of elimination divided by the concentration. Low values mean a low capacity for elimination, high ones a high capacity for elimination. As usually defined, the Papp A→B is the apparent permeability from the apical to the basolateral side of a cell layer. Take `C#CCOc1ncc(F)c(OCC#C)n1`: the results for the MRT in data set [1] and in data set [11] were 9.7 h and 0.569 h, respectively. Moreover, the recovery at 5 µM in [2] is 95.7%. For the same molecule, the Retention_time in data set [3] came out at 0.78 min; in data set [5], 0.98 min. The recovery at 2 h, 10 µM in data set [4] was 79.2%. The Tmax in data set [6] was determined as 4 h; in data set [21] it was 0.25 h. The peak level in [7] (Cmax) was 84.7 µg/mL. The molecule also yielded an AUC(0-inf) in data set [8] of 6.19 µg·h/mL. For the same molecule, the Vd in data set [9] was found to be 1.76 L/kg. Besides, the result with HCT-116 was Active. Further, in data set [10], the efflux ratio at 2 h, 10 µM is 1.38. Further, the figures for the Activity entry (in data set [12]; on Albumin) were “Non-Toxic” and 10%, respectively. For the same molecule, the AUC(0-t) at 24 h in [13] was found to be 1210 µg·h/mL; in [17] it was 0.324 µg·h/mL. Moreover, the Drug metabolism entry in data set [14] is reported as “Metabolite_Notdetected”. Further, the hepatocyte CLint at 3 µM in [15] turned out to be 3.31 µL/min/1e6 cells. Moreover, in data set [16], the remaining at 1 h, 10 µM worked out at 95%. This molecule came in with a clearance in data set [18] of 52.1 mL/min/kg. Further, the Papp A→B at 2 h, 10 µM in data set [19] is 28.1 ×10⁻⁶ cm/s. For the same molecule, the hepatocyte CLint at 1 µM in data set [20] was 4.51 µL/min/1e6 cells.
